Test results: ChEMBL document CHEMBL1145074, “Binding of tetrahydrocarboline derivatives at human 5-HT5A receptors” (J Med Chem, 2003)

Columns and labels:
[1] = target: 5-hydroxytryptamine receptor 2A (Rattus norvegicus, UniProt P14842); assay: Binding affinity towards rat 5-hydroxytryptamine 2A receptor expressed in NIH3T3 cells using [3H]ketanserin as radioligand; type: cell-based
Outline: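 Membranes from confluent NIH-3T3 cells stably expressing rat 5-HT2A, washed by centrifugation in 50 mM Tris-HCl. ~10 μg protein incubated with 0.5 nM [3H]ketanserin and 11 test concentrations (10⁻¹⁰ to 10⁻⁵ M) in triplicate. Incubation was 30 min at 37 °C in Tris/EDTA/MgCl2/ascorbate pH 7.4. Nonspecific binding defined with 10 μM ketanserin. Bound ligand was filtered and counted. Ki from Cheng–Prusoff, ≥3 determinations.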

[2] = target: T1, 5-hydroxytryptamine receptor 2C (Rattus norvegicus, UniProt P08909); assay: Binding affinity towards rat 5-hydroxytryptamine 2C receptor expressed in A-9 cells using [3H]mesulergine as radioligand; type: cell-based
T1 sequence (P08909 whole entry): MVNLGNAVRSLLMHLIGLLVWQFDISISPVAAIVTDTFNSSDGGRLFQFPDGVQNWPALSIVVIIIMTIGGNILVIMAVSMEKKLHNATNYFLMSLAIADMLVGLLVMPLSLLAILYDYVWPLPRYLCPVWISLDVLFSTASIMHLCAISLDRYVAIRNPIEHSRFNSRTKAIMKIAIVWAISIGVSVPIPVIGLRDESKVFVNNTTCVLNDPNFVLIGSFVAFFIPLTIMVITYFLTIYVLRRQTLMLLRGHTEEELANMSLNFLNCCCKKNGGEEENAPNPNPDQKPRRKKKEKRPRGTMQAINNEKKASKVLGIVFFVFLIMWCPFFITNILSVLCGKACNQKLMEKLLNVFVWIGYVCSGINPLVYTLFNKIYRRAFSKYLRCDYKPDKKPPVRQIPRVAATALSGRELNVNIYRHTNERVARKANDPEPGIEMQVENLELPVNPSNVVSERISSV
Outline: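 Rat 5-HT2C stably expressed in A-9 cells, grown to confluence; washed membranes (~10 μg protein) used. Competition against 2.0 nM [3H]mesulergine with 11 concentrations from 10⁻¹⁰ to 10⁻⁵ M, triplicate. Incubation 30 min, 37 °C, pH 7.4 Tris buffer with EDTA, MgCl2 and ascorbate. 1 μM mesulergine defined nonspecific binding. Filtration, scintillation counting. Ki via Cheng–Prusoff; at least three replicates.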

[3] = target: 5-hydroxytryptamine receptor 5A (Mus musculus, UniProt P30966); assay: Binding affinity towards mouse 5-hydroxytryptamine 5A receptor using LSD as radioligand
5-hydroxytryptamine receptor 5A (Mus musculus, UniProt P30966), sequence (P30966 whole entry): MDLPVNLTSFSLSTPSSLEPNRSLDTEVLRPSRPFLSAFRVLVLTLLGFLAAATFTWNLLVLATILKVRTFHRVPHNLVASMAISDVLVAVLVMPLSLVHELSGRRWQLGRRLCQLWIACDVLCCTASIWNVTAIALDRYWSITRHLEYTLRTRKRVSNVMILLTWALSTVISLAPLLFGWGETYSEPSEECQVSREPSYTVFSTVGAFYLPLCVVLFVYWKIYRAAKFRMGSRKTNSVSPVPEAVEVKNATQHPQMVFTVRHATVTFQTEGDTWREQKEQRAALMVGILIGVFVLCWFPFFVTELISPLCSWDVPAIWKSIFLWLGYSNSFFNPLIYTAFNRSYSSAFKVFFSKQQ

[4] = target: T2, 5-hydroxytryptamine receptor 5A (Homo sapiens, UniProt P47898); assay: Binding affinity towards human 5-hydroxytryptamine 5A receptor using LSD as radioligand
T2 sequence (P47898 whole entry): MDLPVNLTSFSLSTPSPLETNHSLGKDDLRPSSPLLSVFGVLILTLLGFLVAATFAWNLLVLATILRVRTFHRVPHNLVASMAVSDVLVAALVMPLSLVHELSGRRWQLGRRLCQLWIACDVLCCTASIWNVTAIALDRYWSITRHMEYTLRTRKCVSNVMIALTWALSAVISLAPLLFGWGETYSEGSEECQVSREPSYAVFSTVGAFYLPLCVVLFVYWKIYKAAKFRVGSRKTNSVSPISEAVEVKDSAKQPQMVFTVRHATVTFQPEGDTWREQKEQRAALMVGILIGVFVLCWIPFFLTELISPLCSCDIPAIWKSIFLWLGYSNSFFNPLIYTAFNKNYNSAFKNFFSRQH

[5] = target: T2, 5-hydroxytryptamine receptor 5A; assay: Binding affinity towards 5-hydroxytryptamine 5A receptor using lysergic acid diethylamide (LSD) as radioligand
Outline: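 Radioligand competition binding at cloned 5-HT5A receptors (clone supplied by R. Hen). Nonspecific binding defined with 1 μM LSD.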

5-hydroxytryptamine receptor 2A, sequence (P14842 whole entry): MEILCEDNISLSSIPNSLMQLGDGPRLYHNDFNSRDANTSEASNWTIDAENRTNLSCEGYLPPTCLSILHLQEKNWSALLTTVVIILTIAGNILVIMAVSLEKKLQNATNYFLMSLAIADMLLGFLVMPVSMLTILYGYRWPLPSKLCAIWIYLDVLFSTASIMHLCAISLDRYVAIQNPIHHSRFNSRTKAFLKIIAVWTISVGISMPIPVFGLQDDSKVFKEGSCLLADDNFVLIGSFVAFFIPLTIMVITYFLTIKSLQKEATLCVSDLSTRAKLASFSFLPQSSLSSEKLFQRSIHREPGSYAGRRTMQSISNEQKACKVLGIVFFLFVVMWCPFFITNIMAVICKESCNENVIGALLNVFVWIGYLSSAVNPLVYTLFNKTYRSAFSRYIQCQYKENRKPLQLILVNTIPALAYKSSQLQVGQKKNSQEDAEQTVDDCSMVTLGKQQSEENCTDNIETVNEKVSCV

Structure (SMILES)	Ki [1] [nM]	Ki [2] [nM]	Ki [3] [nM]	Ki [4] [nM]	Ki [5] [nM]
Cn1c2c(c3ccccc31)CN(CCCCCCc1ccccc1)CC2	185	530	435		
Cn1c2c(c3ccccc31)CN(CCCCCc1ccccc1)CC2	130	1000	120	174	
Cn1c2c(c3ccccc31)CN(CCCO)CC2			1100	1120	
Cn1c2c(c3ccccc31)CN(CCC/C(=N/O)c1ccc(F)cc1)CC2	38	190		340	
Cn1c2c(c3ccccc31)CN(CCCOc1cccc3ccccc13)CC2	625	400	650		
c1ccc(OCCCN2CCc3[nH]c4ccccc4c3C2)cc1	20	160	600		
Cn1c2c(c3ccccc31)CN(CCCc1ccccc1)CC2			250		
CN(CCCOc1ccc(F)cc1)Cc1cn(C)c2ccccc12					1080
Fc1ccc(OCCCN2CCc3ccccc3C2)cc1					400
Fc1ccc(OCCCN2CCc3[nH]c4ccccc4c3C2)cc1			75		
Cn1c2c(c3cccc(Cl)c31)CN(CCCOc1ccc(F)cc1)CC2	210	225	590	225	
Cn1c2c(c3ccccc31)CCN(CCCOc1ccccc1)C2	150	400	360	620	
Cn1c2c(c3ccccc31)CN(CCCOc1ccc(Cl)c(Cl)c1)CC2	195			200	
Cn1c2c(c3ccccc31)CN(CCCOc1ccc(Cl)cc1)CC2	115			200	
Cn1c2c(c3ccccc31)CN(CCOc1ccc(F)cc1)CC2	175	235		930	
CCn1c2c(c3ccccc31)CN(CCCOc1ccccc1)CC2	50	215	75	100	
COc1cccc2c3c(n(C)c12)CCN(CCCOc1ccc(F)cc1)C3	120	225	1220	1390	
COc1ccc2c(c1)c1c(n2C)CCN(CCCOc2ccc(F)cc2)C1	38	150	98	165	
Cn1c2c(c3ccccc31)CN(CCCOc1ccccc1)CC2	70	285	25	100	
CC1=NCCc2c1n(C)c1ccccc21					> 10000
COc1ccc(CCCCN2CCc3c(c4ccccc4n3C)C2)cc1	415	990	90		
Fc1ccc(OCCCN2CCCCC2)cc1					> 10000
O=C(CCCN1CCc2c([nH]c3ccccc23)C1)c1ccccc1	16	115	550		
COc1ccc2c3c([nH]c2c1)C(C)NCC3 (stereo unspecified)					> 10000
Cn1c2c(c3ccccc31)CN(CCCC(=O)c1ccc(F)cc1)CC2	60	60	115		
Cn1c2c(c3ccccc31)CN(CCCCc1ccccc1)CC2			130		
Cn1c2c(c3ccccc31)CN(CCCC(=O)c1ccccc1)CC2	22		135	168	
Cn1c2c(c3ccccc31)CN(CC#CCCc1ccccc1)CC2			1710	1780	

Structure (SMILES)	Ki [1] [nM]	Ki [2] [nM]	Ki [3] [nM]	Ki [4] [nM]	Ki [5] [nM]
Cn1c2c(c3ccccc31)CN(CCCOc1ccc([N+](=O)[O-])cc1)CC2	280	300		250	
c1ccc(Cn2c3c(c4ccccc42)CN(CCCOc2ccccc2)CC3)cc1	65	90	875		
Cn1c2c(c3ccccc31)CN(C/C=C\CCc1ccccc1)CC2	120	285	330	208	
COc1ccc2[nH]c3c(C)nccc3c2c1					> 10000
Cn1c2c(c3ccccc31)CN(CCCOCc1ccccc1)CC2	225	650	295		
O=C(CCCN1CCc2[nH]c3ccccc3c2C1)c1ccc(F)cc1			512		
Cn1c2c(c3cc(Cl)ccc31)CN(CCCOc1ccc(F)cc1)CC2	130	300	180	270	
COc1ccc2[nH]c3c(c2c1)CCN=C3C					> 10000
Cn1c2c(c3ccccc31)CN(CCCC(O)c1ccc(F)cc1)CC2 (stereo unspecified)	160	390	225	285	
Cn1c2c(c3ccccc31)CN(CCCOc1ccc3ccccc3c1)CC2	480	300	655		
COc1ccc(OCCCN2CCc3c(c4ccccc4n3C)C2)cc1	100			350	
Cn1ccc2c1CCN(CCCOc1ccc(F)cc1)C2					1920
Cn1c2c(c3ccccc31)CN(CCCCc1ccc(F)cc1)CC2	65		95		
Cn1c2c(c3ccccc31)CC(CCCOc1ccc(N)cc1)CC2 (stereo unspecified)					> 10000
c1ccc(OCCCN2CCc3c([nH]c4ccccc34)C2)cc1	50	310	335		
Cn1c2c(c3ccccc31)CN(CCCOc1ccc(N)cc1)CC2	285	300		190	
Cn1c2c(c3ccccc31)CN(C/C=C/CCc1ccccc1)CC2	60	245	350	185	
COc1ccc2c3c([nH]c2c1)CNCC3					> 10000
CN(C)CCCOc1ccc(F)cc1					> 10000
Cn1c2c(c3ccccc31)CNCC2	3100				
Cn1c2c(c3ccccc31)CN(CCCOc1ccc(F)cc1)CC2	30	75	13		
COc1ccc2c3c([nH]c2c1)C=NCC3 [CGS-19281A]					> 10000
COc1ccc2c3c([nH]c2c1)C(C)=NCC3 [HARMALINE]					> 10000
CC1=NCCc2c1[nH]c1cc(O)ccc21 [HARMALOL]					> 10000
COc1ccc2c(c1)[nH]c1c(C)nccc12 [HARMINE]					> 10000
CC1NCCc2c1[nH]c1ccccc21 (stereo unspecified) [TETRAHYDROHARMAN]					> 10000
c1ccc2c3c([nH]c2c1)CNCC3 [TRYPTOLINE]					3200
